Laboratory results reported in ChEMBL document CHEMBL1135733, “6-Sulfonylchromenes as highly potent K(ATP)-channel openers” (J Med Chem, 2002).

Tests used:
[1] = target: ATP-binding cassette sub-family C member 9 (Rattus norvegicus) (UniProt Q63563); assay: Binding affinity to the sulfonylurea receptor 2A (SUR2A) in purified membranes of rat-heart myocytes; format: cell membranes
[2] = target: ATP-binding cassette sub-family C member 9 (Rattus norvegicus) (UniProt Q63563); assay: Binding affinity towards Sulfonylurea receptor 2B (SUR2B) in cultured rat aortic smooth muscle cells (SMC)
Rattus norvegicus [3] = organism: Rattus norvegicus; assay: Dilator activity expressed as potency for relaxation of Tracheal strips percontracted with 0.6 uM carbachol; format: functional
Summary of the method: (§1)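 Rat tracheal strips at 10 mN resting force in supplemented Krebs solution, 32.5 °C, equilibrated 2 h with two test contractures; concentration-effect curves, effects as % of basal force (100% relaxation) vs maximum force (0%). pEC50 by linear extrapolation at half-maximal effect; Emax as % of basal tension; mean ± SEM, n = 4–6; paired time controls.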

Rattus norvegicus [4] = organism: Rattus norvegicus; assay: Maximum level of relaxation of aortic rings measured as percentage of basal tension.; format: functional; details: Aorta
Summary of the method: (§2)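 Isolated rat aortic rings at 5 mN resting force in supplemented Krebs solution, 32.5 °C, equilibrated 2 h with two test contractures; cumulative concentration-effect curves, effects as % of basal force (100% relaxation) vs maximum force (0%). pEC50 by linear extrapolation at half-maximal effect; Emax as % of basal tension; mean ± SEM, n = 4–6; paired time controls.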

Rattus norvegicus [5] = organism: Rattus norvegicus; assay: Dilator activity expressed as potency for relaxation of Aortic rings precontracted with 25 mM K; format: functional; summary of the method: as §2
Rattus norvegicus [6] = organism: Rattus norvegicus; assay: Difference between the pEC50 values in rat aorta and trachea as an indicator of selectivity; format: functional
Rattus norvegicus [7] = organism: Rattus norvegicus; assay: Maximum level of relaxation of tracheal strips measured as percentage of basal tension; format: functional; details: Trachea; summary of the method: as §1

Sequence of ATP-binding cassette sub-family C member 9 (Rattus norvegicus) (Q63563 whole entry): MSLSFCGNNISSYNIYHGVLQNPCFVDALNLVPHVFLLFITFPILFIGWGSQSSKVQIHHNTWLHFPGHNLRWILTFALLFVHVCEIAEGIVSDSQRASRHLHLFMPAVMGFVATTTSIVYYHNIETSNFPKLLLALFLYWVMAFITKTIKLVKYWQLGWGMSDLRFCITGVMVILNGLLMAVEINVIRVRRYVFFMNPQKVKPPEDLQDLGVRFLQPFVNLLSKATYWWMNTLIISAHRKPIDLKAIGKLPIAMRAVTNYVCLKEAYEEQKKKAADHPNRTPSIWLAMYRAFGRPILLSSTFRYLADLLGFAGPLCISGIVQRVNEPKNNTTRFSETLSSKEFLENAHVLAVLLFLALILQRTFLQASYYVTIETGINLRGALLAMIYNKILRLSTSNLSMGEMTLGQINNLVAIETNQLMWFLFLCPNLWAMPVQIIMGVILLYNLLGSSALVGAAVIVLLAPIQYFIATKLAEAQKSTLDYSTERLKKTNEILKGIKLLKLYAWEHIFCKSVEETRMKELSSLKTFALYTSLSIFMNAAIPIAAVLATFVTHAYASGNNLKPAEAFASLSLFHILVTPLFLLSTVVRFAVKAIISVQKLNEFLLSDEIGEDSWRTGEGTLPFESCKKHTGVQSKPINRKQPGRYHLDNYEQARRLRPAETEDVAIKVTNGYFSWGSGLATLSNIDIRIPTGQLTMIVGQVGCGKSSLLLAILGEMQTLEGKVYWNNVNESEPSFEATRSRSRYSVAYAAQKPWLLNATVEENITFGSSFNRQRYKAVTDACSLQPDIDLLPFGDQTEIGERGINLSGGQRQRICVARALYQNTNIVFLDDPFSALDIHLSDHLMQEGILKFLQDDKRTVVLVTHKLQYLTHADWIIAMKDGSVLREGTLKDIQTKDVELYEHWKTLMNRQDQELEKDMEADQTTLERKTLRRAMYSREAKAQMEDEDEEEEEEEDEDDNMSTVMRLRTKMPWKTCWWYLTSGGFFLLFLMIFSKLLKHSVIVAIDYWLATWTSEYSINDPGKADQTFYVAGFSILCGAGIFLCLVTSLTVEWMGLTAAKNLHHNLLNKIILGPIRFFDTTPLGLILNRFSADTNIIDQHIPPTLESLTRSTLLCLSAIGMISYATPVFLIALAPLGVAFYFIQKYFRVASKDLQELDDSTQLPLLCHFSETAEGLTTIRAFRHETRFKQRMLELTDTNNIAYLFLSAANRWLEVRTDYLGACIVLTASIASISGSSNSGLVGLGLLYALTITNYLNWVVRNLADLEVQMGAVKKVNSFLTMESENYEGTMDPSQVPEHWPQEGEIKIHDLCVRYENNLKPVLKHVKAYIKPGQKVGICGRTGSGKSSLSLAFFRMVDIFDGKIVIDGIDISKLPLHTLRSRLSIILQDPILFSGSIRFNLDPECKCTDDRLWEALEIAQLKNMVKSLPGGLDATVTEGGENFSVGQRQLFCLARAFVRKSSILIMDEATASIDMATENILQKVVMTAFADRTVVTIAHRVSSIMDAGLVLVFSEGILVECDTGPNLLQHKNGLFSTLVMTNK

Row | pKD [1] | pKD [2] | EC50 (Rattus norvegicus [3]) [nM] | EC50 (Rattus norvegicus [5]) [nM] | Delta pEC50 (Rattus norvegicus [6]) | pKD ([1]; tested as the 2H-labelled form) | pKD ([2]; tested as the 2H-labelled form) | SMILES | Emax (Rattus norvegicus [4]) [%] | Emax (Rattus norvegicus [7]) [%]
1 | 7.63 | 7.96 |  |  |  |  |  | CC1(C)C=C(n2ccccc2=O)c2cc(S(=O)(=O)Nc3ccccc3F)ccc2O1 |  | 
2 | 6.86 | 7.64 |  |  |  |  |  | CC1(C)C=C(n2ccccc2=O)c2cc(S(=O)(=O)Nc3ccccc3Br)ccc2O1 |  | 
3 | 7.83 |  | 204 | 16.2 | 1.1 |  |  | CC1(C)C=C(n2ccccc2=O)c2cc(S(=O)(=O)N=[N+]=[N-])ccc2O1 | 88.3 | 77.2
4 | 6.27 | 6.61 | 490 | 117 | 0.62 |  |  | COc1ccc(NS(=O)(=O)c2ccc3c(c2)C(n2ccccc2=O)=CC(C)(C)O3)cc1 | 77.9 | 84.2
5 | 6.5 | 6.94 | 224 | 69.2 | 0.51 |  |  | CC1(C)C=C(n2ccccc2=O)c2cc(S(N)(=O)=O)ccc2O1 | 77.5 | 92.1
6 | 7.57 | 8.15 | 26.9 | 2.4 | 1.05 |  |  | CC1(C)Oc2ccc(S(=O)(=O)c3ccccc3)cc2[C@@H](N2CCCC2=O)[C@@H]1O [RILMAKALIM] | 81.2 | 78.5
7 | 6.86 | 7.19 | 182 | 17.4 | 1.02 |  |  | CC1(C)C=C(n2ccccc2=O)c2cc(S(=O)(=O)c3ccccc3)ccc2O1 | 79.3 | 88.1
8 | 7.78 | 8.55 | 13.2 | 2.51 | 0.72 |  |  | CC1(C)C=C(n2ccccc2=O)c2cc(S(=O)(=O)Oc3ccccc3)ccc2O1 | 67.9 | 86.7
9 | 5.85 | 6.27 |  |  |  |  |  | CC1(C)C=C(n2ccccc2=O)c2cc(S(=O)(=O)NC3CCCC3)ccc2O1 |  | 
10 | 7.69 | 7.87 | 9.77 | 1.74 | 0.75 |  |  | CN(c1ccccc1)S(=O)(=O)c1ccc2c(c1)C(n1ccccc1=O)=CC(C)(C)O2 | 64.2 | 86.5
11 |  |  | 13.2 | 2 | 0.82 |  |  | [2H]c1c([2H])c([2H])c(NS(=O)(=O)c2ccc3c(c2)C(n2ccccc2=O)=CC(C)(C)O3)c([2H])c1[2H] | 82.5 | 88
12 | 5.28 | 6 | 1320 | 525 | 0.4 |  |  | CC1(C)C=C(n2ccccc2=O)c2cc(S(=O)(=O)NCc3ccccc3)ccc2O1 | 71.1 | 77.5
13 | 5.5 |  | 10000 | 1410 | 0.85 |  |  | CC1(C)C=C(n2ccccc2=O)c2cc(S(=O)(=O)NC(=O)Nc3ccccc3)ccc2O1 | 90.8 | 99.5
14 | 6.16 | 6.34 | 1000 | 110 | 0.96 |  |  | CC1(C)C=C(n2ccccc2=O)c2cc(S(=O)(=O)NCCO)ccc2O1 | 95.5 | 87.9
15 | 6.91 | 7.2 | 95.5 | 16.2 | 0.77 |  |  | CN(C)S(=O)(=O)c1ccc2c(c1)C(n1ccccc1=O)=CC(C)(C)O2 | 78.3 | 74.1
16 | 7.25 | 7.98 | 158 | 16.2 | 0.99 |  |  | CC1(C)C=C(n2ccccc2=O)c2cc(C#N)ccc2O1 [BIMAKALIM] | 92.3 | 84.2
17 | 6.7 | 7 |  | 56.2 | 0.88 |  |  | CCNS(=O)(=O)c1ccc2c(c1)C(n1ccccc1=O)=CC(C)(C)O2 | 72.4 | 87
18 | 7.18 | 7.26 | 138 | 17.8 | 0.89 |  |  | CNS(=O)(=O)c1ccc2c(c1)C(n1ccccc1=O)=CC(C)(C)O2 | 85.8 | 83
19 | 5.25 |  |  |  |  |  |  | CC1(C)C=C(n2ccccc2=O)c2cc(S(=O)(=O)NC(=O)NC3CCCCC3)ccc2O1 |  | 
20 | 7.83 | 8.05 |  | 3.09 | 0.66 | 7.73 | 8.13 | CC1(C)C=C(n2ccccc2=O)c2cc(S(=O)(=O)Nc3ccccc3)ccc2O1 | 63.6 | 84.5
21 | 6.44 | 6.73 | 603 | 85.1 | 0.85 |  |  | CC1(C)C=C(n2ccccc2=O)c2cc(S(=O)(=O)N3CCOCC3)ccc2O1 | 75.5 | 85.1
22 | 5.77 | 6.65 |  |  |  |  |  | CC1(C)C=C(n2ccccc2=O)c2cc(S(=O)(=O)Nc3ccc(Br)cc3)ccc2O1 |  | 
23 | 5.5 | 6.12 | 1380 | 263 | 0.72 |  |  | CC1(C)C=C(n2ccccc2=O)c2cc(S(=O)(=O)Nc3ccc(C#N)cc3)ccc2O1 | 84 | 90.8
24 | 5.18 | 5.08 | 1950 | 676 | 0.46 |  |  | CC(C)NS(=O)(=O)c1ccc2c(c1)C(n1ccccc1=O)=CC(C)(C)O2 | 76.9 | 94.8
25 | 6.45 | 6.94 |  |  |  |  |  | CCN(CC)S(=O)(=O)c1ccc2c(c1)C(n1ccccc1=O)=CC(C)(C)O2 |  | 
26 | 5.35 | 5.8 | 10200 | 2090 | 0.69 |  |  | CC1(C)C=C(n2ccccc2=O)c2cc(S(=O)(=O)Nc3ccc([N+](=O)[O-])cc3)ccc2O1 | 82.2 | 75.6

Row | SMILES | pKD [1] | pKD [2] | EC50 (Rattus norvegicus [3]) [nM] | EC50 (Rattus norvegicus [5]) [nM] | Delta pEC50 (Rattus norvegicus [6]) | pKD ([1]; tested as the 2H-labelled form) | pKD ([2]; tested as the 2H-labelled form) | Emax (Rattus norvegicus [4]) [%] | Emax (Rattus norvegicus [7]) [%]
27 | CC1(C)C=C(n2ccccc2=O)c2cc(S(=O)(=O)F)ccc2O1 | 7.83 | 8.01 | 93.3 | 4.79 | 1.3 |  |  | 84.4 | 90.5
